Series [1] is described as follows: Phototoxicity in albino guinea pig assessed as erythema and edema topical treatment irradiated with 4.2 mw/cm2 UVA for 40 mins and measured after 24 hrs day of light irradiation by H and E staining based microscopic analysis. As to conditions: topical_or_ocular. Also on record: species or system Cavia porcellus. In a few lines: (§1)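 Albino guinea pigs (250–300 g) were randomized into 5 groups. Four 2 cm × 2 cm depilated areas beside the spine were prepared 24 h before dosing, and 0.2 mL of test substance was applied. Animals were restrained and exposed to UVA for 40 min. Erythema, eschar and oedema were scored visually at 1, 24, 48 and 72 h. Skin taken at 72 h was formalin-fixed, H&E-stained and read by a pathologist.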

The nature of series [2]: Phototoxicity in albino guinea pig assessed as erythema and edema topical treatment irradiated with 4.2 mw/cm2 UVA for 40 mins and measured after 72 hrs day of light irradiation by H and E staining based microscopic analysis. The arrangement: species or system Cavia porcellus. As to conditions: topical_or_ocular. In a few lines: as §1
Series [3] is described as follows: Phototoxicity in albino guinea pig assessed as infiltration of inflammatory cells at 10 mg/kg topical treatment irradiated with 4.2 mw/cm2 UVA for 40 mins and measured after 24 hrs day of light irradiation by H and E staining based microscopic analysis. In kind it is organism-based, Cavia porcellus. The following applies: in vivo, topical_or_ocular, in the assay text read “72 hrs” for “24 hrs”. A digest of the protocol:
as §1

Series [4] in a line: Phototoxicity in albino guinea pig assessed as necrosis at 10 mg/kg topical treatment irradiated with 4.2 mw/cm2 UVA for 40 mins and measured after 24 hrs day of light irradiation by H and E staining based microscopic analysis. In kind it is organism-based, Cavia porcellus. The following applies: in vivo, topical_or_ocular, in the assay text read “72 hrs” for “24 hrs”. In a few lines:
as §1

With `COc1c2occc2cc2ccc(=O)oc12` [METHOXSALEN], the Activity entry in series [1] is listed as “Toxic”; in series [2] it was “Non-Toxic”; in series [3] it was “Toxic”; in series [4], “Toxic”.

The record behind these values is ChEMBL document CHEMBL4813940, “Design, synthesis and biological evaluation of novel benzoxaborole derivatives as potent PDE4 inhibitors for topical treatment of atopic dermatitis” (Eur J Med Chem, 2021).
